From ChEMBL document CHEMBL1153046, “Synthesis and antitumor activity of substituted triazolo[4,3-a]pyrimidin-6-sulfonamide with an incorporated thiazolidinone moiety” (2009)

Assays:
Format in all cases: functional
HL-60(TB) = test: Growth inhibition of human HL-60(TB) cells after 48 hrs by sulforhodamine B assay; settings: HL-60, 48 h
Procedure, shortened: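 NCI 60-cell-line panel. Cells were grown in RPMI1640 with 5% fetal calf serum and 2 mM L-glutamine, seeded at a density suited to each line, and preincubated 24 h. Compounds were tested at a minimum of five concentrations at 10-fold dilutions over a 5-log range, with 48 h continuous exposure. Growth was read by sulforhodamine B protein staining, and GI50 was taken from dose-response curves.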

SF-295 = test: Growth inhibition of human SF295 cells after 48 hrs by sulforhodamine B assay; settings: SF-295, 48 h
Procedure, shortened: (§1)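 NCI 60-cell-line panel. Cells are grown in RPMI1640 with 5% fetal calf serum and 2 mM L-glutamine, seeded at a density set by growth characteristics, and preincubated 24 h. Compound is tested at a minimum of five concentrations at 10-fold dilution, with 48 h continuous exposure. Viability is read by sulforhodamine B protein assay. GI50, TGI and LC50 come from dose-response curves.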

SF-268 = test: Growth inhibition of human SF268 cells after 48 hrs by sulforhodamine B assay; settings: SF-268, 48 h; procedure, shortened: as §1
SK-OV-3 = test: Growth inhibition of human SKOV3 cells after 48 hrs by sulforhodamine B assay; settings: SK-OV-3, 48 h; procedure, shortened: as §1
SN12C = test: Growth inhibition of human SN12C cells after 48 hrs by sulforhodamine B assay; procedure, shortened: as §1
HOP-62 = test: Growth inhibition of human HOP62 cells after 48 hrs by sulforhodamine B assay; settings: HOP-62, 48 h; procedure, shortened: as §1
NCI/ADR-RES = test: Growth inhibition of human NCI/ADR-RES cells after 48 hrs by sulforhodamine B assay; procedure, shortened: as §1
HOP-92 = test: Growth inhibition of human HOP92 cells after 48 hrs by sulforhodamine B assay; settings: HOP-92, 48 h; procedure, shortened: as §1
[1] = Growth inhibition of human Hs 578T cells after 48 hrs by sulforhodamine B assay; procedure, shortened: as §1
K562 = test: Growth inhibition of human K562 cells after 48 hrs by sulforhodamine B assay; settings: K562, 48 h; procedure, shortened: as §1
RXF 393 = test: Growth inhibition of human RXF393 cells after 48 hrs by sulforhodamine B assay; settings: RXF 393, 48 h; procedure, shortened: as §1
HCT-116 = test: Growth inhibition of human HCT116 cells after 48 hrs by sulforhodamine B assay; settings: HCT-116, 48 h; procedure, shortened: as §1
ACHN = test: Growth inhibition of human ACHN cells after 48 hrs by sulforhodamine B assay; procedure, shortened: as §1
SK-MEL-2 = test: Growth inhibition of human SK-MEL-2 cells after 48 hrs by sulforhodamine B assay; settings: SK-MEL-2, 48 h; procedure, shortened: as §1
T47D = test: Growth inhibition of human T47D cells after 48 hrs by sulforhodamine B assay
Procedure, shortened: (§2)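 NCI 60-cell-line panel (nine cancer types), with cells grown in RPMI1640 plus 5% fetal calf serum and 2 mM L-glutamine. Cells are seeded at a density that depends on the line and preincubated 24 h. Compounds are then applied at a minimum of five 10-fold dilutions over a 5-log range with 48 h continuous exposure. Viability is read by SRB protein assay, and GI50 is derived from dose-response curves in units of 10^-5 M.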

SNB-75 = test: Growth inhibition of human SNB75 cells after 48 hrs by sulforhodamine B assay; settings: SNB-75, 48 h; procedure, shortened: as §2
IGROV-1 = test: Growth inhibition of human IGROV1 cells after 48 hrs by sulforhodamine B assay; settings: IGROV-1, 48 h; procedure, shortened: as §1
MDA-MB-231 = test: Growth inhibition of human MDA-MB-231 cells after 48 hrs by sulforhodamine B assay; settings: MDA-MB-231, 48 h; procedure, shortened: as §1
UO-31 = test: Growth inhibition of human UO31 cells after 48 hrs by sulforhodamine B assay; settings: UO-31, 48 h; procedure, shortened: as §2
SK-MEL-5 = test: Growth inhibition of human SK-MEL-5 cells after 48 hrs by sulforhodamine B assay; settings: SK-MEL-5, 48 h; procedure, shortened: as §1
MCF7 = test: Antiproliferative activity against human MCF7 cells assessed as cell growth at 100 uM after 48 hrs by alamar blue assay; settings: MCF7, 48 h, read-out: Activity
Procedure, shortened: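 NCI three-cell-line primary screen. Cells are seeded and preincubated in microtiter plates. Compound is added at a single 10^-4 M concentration and cultures are incubated 48 h. The end-point is read with alamar blue. Results are given as percent growth relative to untreated control cells.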

U-251 = test: Growth inhibition of human U251 cells after 48 hrs by sulforhodamine B assay; settings: U-251, 48 h; procedure, shortened: as §2
OVCAR-8 = test: Growth inhibition of human OVCAR8 cells after 48 hrs by sulforhodamine B assay; settings: OVCAR-8, 48 h; procedure, shortened: as §1
SW-620 = test: Growth inhibition of human SW620 cells after 48 hrs by sulforhodamine B assay; settings: SW-620, 48 h; procedure, shortened: as §2
LOX IMVI = test: Growth inhibition of human LOXIMVI cells after 48 hrs by sulforhodamine B assay; procedure, shortened: as §1
NCI-H226 = test: Growth inhibition of human NCI-H226 cells after 48 hrs by sulforhodamine B assay; settings: NCI-H226, 48 h; procedure, shortened: as §1
M14 = test: Growth inhibition of human M14 cells after 48 hrs by sulforhodamine B assay; settings: M14, 48 h; procedure, shortened: as §1
UACC-62 = test: Growth inhibition of human UACC62 cells after 48 hrs by sulforhodamine B assay; settings: UACC-62, 48 h; procedure, shortened: as §2
[2] = read-out: LC50 (the source's name)

`COc1ccc(/C=N/c2nc3[nH]nc(C)n3c(=O)c2S(=O)(=O)NN2C(=O)C(CN3CCN(C)CC3)SC2c2ccc(OC)cc2)cc1` (centres undefined) showed a GI50 (HL-60(TB)) of 28.2 µM, an LC50 (HL-60(TB)) greater than 100 µM and a TGI (HL-60(TB)) of 86.8 µM. The GI50 (SF-295) was 16.8 µM, the LC50 (concentration killing 50% of cells) (SF-295) was 76.8 µM and the TGI (SF-295) was 35.9 µM. For the same molecule, the GI50 (SF-268) was 17.7 µM, the TGI (SF-268) was 42 µM and the CC50 (SF-268; [2]) was 99.6 µM. For the same molecule, the GI50 (SK-OV-3) was 27.1 µM, the TGI (SK-OV-3) was 73.3 µM and the GI50 (SN12C) was 18.6 µM. The LC50 (SN12C) was 68.9 µM, the TGI (SN12C) was 35.8 µM and the GI50 (HOP-62) was 20.2 µM. It also gave an LC50 (HOP-62) of 82.6 µM, a TGI (HOP-62) of 40.9 µM and a GI50 (NCI/ADR-RES) of 14.1 µM. For the same molecule, the TGI (NCI/ADR-RES) was 40.2 µM, the GI50 (HOP-92) was 17.8 µM and the LC50 (HOP-92) was 74.2 µM. The TGI (HOP-92) was 36.4 µM, the GI50 [1] was 13 µM and the LC50 (concentration killing 50% of cells) [1] was 88.7 µM. It also gave a TGI [1] of 34 µM, a GI50 (K562) of 13 µM and an LC50 (K562) of 63.3 µM. The TGI (K562) was 28.7 µM, the GI50 (RXF 393) was 10.2 µM and the TGI (RXF 393) was 31.1 µM. The CC50 (RXF 393; [2]) was 95.1 µM, the GI50 (HCT-116) was 5.89 µM and the LC50 (concentration killing 50% of cells) (HCT-116) was 71.5 µM. For the same molecule, the TGI (HCT-116) was 47.2 µM, the GI50 (ACHN) was 17.4 µM and the TGI (ACHN) was 34.5 µM. For the same molecule, the CC50 (ACHN; [2]) was 68.4 µM, the GI50 (SK-MEL-2) was 21.3 µM and the LC50 (concentration killing 50% of cells) (SK-MEL-2) was 99.4 µM. The TGI (SK-MEL-2) was 46.1 µM, the GI50 (T47D) was 31.2 µM and the TGI (T47D) was 89.4 µM. It also gave a GI50 (SNB-75) of 23.6 µM, a TGI (SNB-75) of 51.8 µM and a GI50 (IGROV-1) of 21 µM. The LC50 (IGROV-1) was 93.9 µM, the TGI (IGROV-1) was 44.4 µM and the GI50 (MDA-MB-231) was 12.2 µM. The LC50 (50% lethal concentration) (MDA-MB-231) was 88.6 µM, the TGI (MDA-MB-231) was 32.9 µM and the GI50 (UO-31) was 20.6 µM. For the same molecule, the LC50 (UO-31) was 70.5 µM, the TGI (UO-31) was 38.1 µM and the GI50 (SK-MEL-5) was 19.3 µM. It also gave a TGI (SK-MEL-5) of 39 µM, a CC50 (SK-MEL-5; [2]) of 78.5 µM and a growth at 100 µM (MCF7) of 9%. For the same molecule, the GI50 (U-251) was 17.6 µM, the LC50 (U-251) was greater than 100 µM and the TGI (U-251) was 45.2 µM. For the same molecule, the GI50 (OVCAR-8) was 7.82 µM, the TGI (OVCAR-8) was 47.2 µM and the GI50 (SW-620) was 30.4 µM. The GI50 (LOX IMVI) was 7.4 µM, the TGI (LOX IMVI) was greater than 100 µM and the GI50 (NCI-H226) was 12.4 µM. It also gave an LC50 (concentration killing 50% of cells) (NCI-H226) of 75.7 µM, a TGI (NCI-H226) of 30.6 µM and a GI50 (M14) of 17 µM. The LC50 (concentration killing 50% of cells) (M14) was 78 µM, the TGI (M14) was 36.5 µM and the GI50 (UACC-62) was 18.9 µM. For the same molecule, the TGI (UACC-62) was 38.4 µM and the CC50 (UACC-62; [2]) was 77.8 µM.
